ChEMBL document CHEMBL3763021 (Eur J Med Chem, 2016)

Assay: Inhibition of Sonic-induced hedgehog signalling in mouse NIH3T3 cells after 48 hrs by Gli-luciferase reporter assay
Assay type: cell-based
Settings: NIH3T3, 48 h
In short: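 NIH3T3 cells stably carrying a Gli-luciferase reporter were kept in DMEM with 10% FBS and 1 µg/mL puromycin, then seeded at 2×10^4 cells/well overnight at 37 °C. Compounds at 0.05–300 nM (8 concentrations) were added in medium with 0.5% FBS and 0.7 µg/mL Sonic Hh agonist, n=4 wells, for 48 h. Readout was the Firefly/Renilla luciferase ratio in lysates.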

Question: With `Cc1ccc(CN2CCN(C)CC2)cc1NC(=O)c1ccc(Nc2ncc(F)c(-c3ccc(OC(F)(F)F)cc3)n2)cc1` as the molecule, how does the IC50 read?
Answer: Its IC50 is 2.84 nM.

Question: With `CCN(CC)Cc1ccc(C)c(NC(=O)c2ccc(Nc3nccc(-c4ccc(OC(F)(F)F)cc4)n3)cc2)c1` as the molecule, how does the IC50 read?
Answer: The IC50 was 2.31 nM.

Question: Which IC50 does the source give for `Cc1ccc(CN2CCN(C)CC2)cc1NC(=O)c1ccc(Nc2nccc(-c3ccc(OC(F)(F)F)cc3)n2)cc1` here?
Answer: Its IC50 is 0.97 nM.

Question: For `Cc1ccc(CN2CCCCC2)cc1NC(=O)c1ccc(Nc2nccc(-c3ccc(OC(F)(F)F)cc3)n2)cc1`, which IC50 is on record?
Answer: The IC50 was 2.68 nM.

Question: For `Cc1ccc(CN(C)C)cc1NC(=O)c1ccc(Nc2nccc(-c3ccc(OC(F)(F)F)cc3)n2)cc1`, which IC50 is on record?
Answer: The IC50 was 3.04 nM.

Question: For `Cc1ccc(CN2CCCC2)cc1NC(=O)c1ccc(Nc2nccc(-c3ccc(OC(F)(F)F)cc3)n2)cc1`, which IC50 is on record?
Answer: Its IC50 is 1.83 nM.

Question: Which IC50 does the source give for `Cc1ccc(CN(C)C)cc1NC(=O)c1ccc(Nc2ncc(F)c(-c3ccc(OC(F)(F)F)cc3)n2)cc1` here?
Answer: Its IC50 is 3.19 nM.

Question: For `Cc1ccc(CN2CCOCC2)cc1NC(=O)c1ccc(Nc2ncc(C3CC3)c(-c3ccc(OC(F)(F)F)cc3)n2)cc1`, which IC50 is on record?
Answer: Its IC50 is 11.9 nM.

Question: For `CCN(CC)Cc1ccc(C)c(NC(=O)c2ccc(Nc3ncc(F)c(-c4ccc(OC(F)(F)F)cc4)n3)cc2)c1`, which IC50 is on record?
Answer: Its IC50 is 2.56 nM.
